Test results taken from ChEMBL document CHEMBL4316604, “Discovery of Isaindigotone Derivatives as Novel Bloom's Syndrome Protein (BLM) Helicase Inhibitors That Disrupt the BLM/DNA Interactions and Regulate the Homologous Recombination Repair” (J Med Chem, 2019).
Activity calls are given as the source filed them. No cut-off for these calls is given here.

Columns and labels:
[1] = molecular target: T1, RecQ-like DNA helicase BLM (Homo sapiens, UniProt P54132); assay: Inhibition of His-tagged BLM (unknown origin) expressed in Escherichia coli BL21 (DE3) assessed as reduction in BLM helicase unwinding activity at 10 uM using 5'-biotin labeled forked-DNA as substrate after 1 hr by PAGE analysis
Procedure, shortened: (§1)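 BLM642-1296 (His-tagged, E. coli BL21(DE3)) preincubated with ligand (1.0, 10, 50 μM; ≤1% DMSO) for 1 h at 4 °C. Reaction: 8 nM annealed 5′-biotin duplex forked DNA, 32 nM BLM, 2 mM ATP, 0.1% BSA, 1 h.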

[2] = molecular target: T1, RecQ-like DNA helicase BLM; assay: Inhibition of His-tagged BLM (unknown origin) expressed in Escherichia coli BL21 (DE3) assessed as reduction in BLM helicase unwinding activity at 50 uM using 5'-biotin labeled forked-DNA as substrate after 1 hr by PAGE analysis; procedure, shortened: as §1
[3] = molecular target: T1, RecQ-like DNA helicase BLM; assay: Inhibition of His-tagged BLM (unknown origin) expressed in Escherichia coli BL21 (DE3) assessed as reduction in BLM helicase unwinding activity at 1 uM using 5'-biotin labeled forked-DNA as substrate after 1 hr by PAGE analysis; procedure, shortened: as §1
[4] = molecular target: T1, RecQ-like DNA helicase BLM; assay: Inhibition of BLM in human HCT116 cells assessed as induction of HRR up-regulation after 24 hrs by GFP-based flow cytometry; type: cell-based
Procedure, shortened: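 HCT116 cells (2×10^5) co-transfected with DR-GFP HRR reporter and I-SceI plasmid; 24 h later treated with 0–2 μM ligand (reference 0–50 μM); BLM siRNA knockdown where stated. GFP-positive cells counted by flow cytometry and normalised to untreated; triplicate, mean ± SD.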

[5] = molecular target: T1, RecQ-like DNA helicase BLM; settings: 50 uM

T1 sequence (P54132 whole entry): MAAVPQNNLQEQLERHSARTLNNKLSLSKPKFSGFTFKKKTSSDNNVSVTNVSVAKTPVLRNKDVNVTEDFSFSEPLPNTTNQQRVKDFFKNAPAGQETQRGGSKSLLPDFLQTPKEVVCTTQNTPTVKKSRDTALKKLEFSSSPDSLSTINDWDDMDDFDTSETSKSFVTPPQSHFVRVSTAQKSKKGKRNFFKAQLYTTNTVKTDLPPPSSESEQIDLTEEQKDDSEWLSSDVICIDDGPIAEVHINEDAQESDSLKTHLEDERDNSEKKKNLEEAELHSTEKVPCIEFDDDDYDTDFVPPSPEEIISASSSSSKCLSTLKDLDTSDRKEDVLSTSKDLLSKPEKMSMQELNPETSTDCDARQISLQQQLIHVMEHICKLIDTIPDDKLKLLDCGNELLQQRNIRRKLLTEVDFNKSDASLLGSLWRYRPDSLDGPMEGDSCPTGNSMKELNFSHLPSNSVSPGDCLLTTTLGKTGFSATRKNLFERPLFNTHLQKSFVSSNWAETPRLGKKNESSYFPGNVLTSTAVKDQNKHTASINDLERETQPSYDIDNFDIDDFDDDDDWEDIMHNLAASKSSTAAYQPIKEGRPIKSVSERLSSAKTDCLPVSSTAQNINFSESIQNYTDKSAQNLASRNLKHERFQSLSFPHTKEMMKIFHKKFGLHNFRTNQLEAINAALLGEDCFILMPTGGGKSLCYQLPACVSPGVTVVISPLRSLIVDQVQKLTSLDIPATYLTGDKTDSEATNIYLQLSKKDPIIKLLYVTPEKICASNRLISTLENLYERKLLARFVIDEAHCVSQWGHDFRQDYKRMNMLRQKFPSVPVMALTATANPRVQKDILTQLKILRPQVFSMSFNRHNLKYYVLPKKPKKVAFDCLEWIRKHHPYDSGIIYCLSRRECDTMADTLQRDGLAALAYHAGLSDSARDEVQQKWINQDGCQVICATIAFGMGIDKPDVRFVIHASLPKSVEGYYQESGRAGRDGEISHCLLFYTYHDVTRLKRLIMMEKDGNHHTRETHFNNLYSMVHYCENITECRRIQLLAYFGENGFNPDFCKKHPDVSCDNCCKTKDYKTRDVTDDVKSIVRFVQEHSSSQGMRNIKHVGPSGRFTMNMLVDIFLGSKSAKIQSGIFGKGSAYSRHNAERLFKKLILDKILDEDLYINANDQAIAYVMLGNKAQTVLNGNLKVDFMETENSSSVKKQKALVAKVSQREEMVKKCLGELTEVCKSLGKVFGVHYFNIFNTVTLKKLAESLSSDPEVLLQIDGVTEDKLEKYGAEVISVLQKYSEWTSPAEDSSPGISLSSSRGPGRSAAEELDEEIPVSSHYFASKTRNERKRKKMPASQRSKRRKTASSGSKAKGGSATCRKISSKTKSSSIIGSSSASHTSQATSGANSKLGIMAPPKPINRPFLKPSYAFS

With CCN(CC)CCCNc1cc2nc3n(c(=O)c2cc1F)CC/C3=C\c1ccc(C(C)(C)C)cc1 the inhibition [1] was “Active”, the inhibition [2] was “Active” and the inhibition [3] was “Active”.

In the case of O=C(Nc1ccc(F)c(C(F)(F)F)c1)Nc1nnc(-c2ccncc2)s1, the EC [4] is reported as 50 µM, the inhibition [1] is reported as “Active” and the inhibition [5] is reported as “inactive”. The inhibition [2] was “Active” and the inhibition [3] was “Active”.

With CCN(CC)CCCNc1cc2nc3n(c(=O)c2cc1F)CC/C3=C\c1ccc(C(F)(F)F)cc1 the inhibition [1] was “Active”, the inhibition [2] was “Active” and the inhibition [3] was “Active”.

For CCN(CC)CCCNc1cc2nc3n(c(=O)c2cc1F)CC/C3=C\c1ccc(CC(C)C)cc1, the inhibition [1] was “Active”, the inhibition [2] was “Active” and the inhibition [3] was “Active”.
